Measured values: ChEMBL document CHEMBL3739408, “Antibacterial Prenylated Acylphloroglucinols from Psorothamnus fremontii” (J Nat Prod, 2015)
Values after ≈ are worked out from the molar mass of the structure shown.

Assays:
Staphylococcus aureus [1] = experiment: Antibacterial activity against methicillin-resistant Staphylococcus aureus ATCC 33591 by plate reader analysis; type: functional, organism-based
Procedure, shortened: (§1)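 Strains from ATCC; modified CLSI broth microdilution. Samples in DMSO were serially diluted in 20% DMSO–saline and plated in duplicate. Inocula were set by adjusting OD630 to give the final target CFU/mL. Methicillin and vancomycin were positive controls, with highest test concentrations of 50 and 20 μg/mL. IC50 is the 50% growth inhibition relative to controls, from curve fitting.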

Staphylococcus aureus [2] = experiment: Antibacterial activity against methicillin-resistant Staphylococcus aureus ATCC 1696 by plate reader analysis; type: functional, organism-based; procedure, shortened: as §1
LLC-PK1 = experiment: Cytotoxicity against pig LLC-PK1 cells assessed as cell viability after 48 hrs by neutral red-based assay; conditions: Sus scrofa, LLC-PK1, 48 h
Procedure, shortened: (§2)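 Mammalian cell lines from ATCC: human hepatic carcinoma HepG2, pig kidney epithelial LLC-PK1, and African green monkey kidney Vero. Highest test concentration was 50 μg/mL, and doxorubicin was the positive control at up to 10 μg/mL. IC50 was taken as the concentration giving 50% growth inhibition of the mammalian cells.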

Staphylococcus aureus [3] = experiment: Antibacterial activity against methicillin-resistant Staphylococcus aureus ATCC 1717 by plate reader analysis; type: functional, organism-based; procedure, shortened: as §1
HepG2 = experiment: Cytotoxicity against human HepG2 cells assessed as cell viability after 48 hrs by neutral red-based assay; conditions: HepG2, 48 h; procedure, shortened: as §2
Staphylococcus aureus [4] = experiment: Antibacterial activity against methicillin-resistant Staphylococcus aureus ATCC 1708 by plate reader analysis; type: functional, organism-based; procedure, shortened: as §1
Vero = experiment: Cytotoxicity against African green monkey Vero cells assessed as cell viability after 48 hrs by neutral red-based assay; conditions: Chlorocebus sabaeus; procedure, shortened: as §2
Enterococcus faecium = experiment: Antibacterial activity against vancomycin-resistant Enterococcus faecium ATCC 700221 by plate reader analysis; type: functional, organism-based; procedure, shortened: as §1
Staphylococcus aureus [5] = experiment: Antibacterial activity against methicillin-sensitive Staphylococcus aureus ATCC 29213 by plate reader analysis; type: functional, organism-based; procedure, shortened: as §1
Enterococcus faecalis [6] = experiment: Antibacterial activity against low level vancomycin-resistant Enterococcus faecalis ATCC 51299 by plate reader analysis; type: functional, organism-based; procedure, shortened: as §1
Enterococcus faecalis [7] = experiment: Antibacterial activity against vancomycin-sensitive Enterococcus faecalis ATCC 29212 by plate reader analysis; type: functional, organism-based; procedure, shortened: as §1

SMILES	IC50 (Staphylococcus aureus [1])	IC50 (Staphylococcus aureus [2])	IC50 (LLC-PK1)	IC50 (Staphylococcus aureus [3])	IC50 (HepG2)	IC50 (Staphylococcus aureus [4])	IC50 (Vero)	IC50 (Enterococcus faecium)	IC50 (Staphylococcus aureus [5])	IC50 (Enterococcus faecalis [6])	IC50 (Enterococcus faecalis [7])
CC(C)=CCC1=C2OC(C)(C)CC3OC23C(=O)C(C(=O)C(C)C)=C1O (centres undefined)	1.4 µg/mL (≈ 4.04 µM)	8.8 µg/mL (≈ 25.4 µM)	30 µg/mL (≈ 86.6 µM)	1.6 µg/mL (≈ 4.62 µM)	31 µg/mL (≈ 89.5 µM)	8.6 µg/mL (≈ 24.8 µM)	21 µg/mL (≈ 60.6 µM)	1.6 µg/mL (≈ 4.62 µM)	2.4 µg/mL (≈ 6.93 µM)	2.8 µg/mL (≈ 8.08 µM)	5.3 µg/mL (≈ 15.3 µM)
CC1=C2OC(C)(C)CC3OC23C(=O)C(C(=O)C(C)C)=C1O (centres undefined)	11.1 µg/mL (≈ 38 µM)	–	–	–	–	–	–	–	10 µg/mL (≈ 34.2 µM)	–	–
CCC(C)C(=O)C1=C(O)C(C)=C2OC(C)(C)CC3OC23C1=O (centres undefined)	6.2 µg/mL (≈ 20.2 µM)	–	–	–	–	–	–	–	5.6 µg/mL (≈ 18.3 µM)	–	–
CN[C@@H](CC(C)C)C(=O)N[C@H]1C(=O)N[C@@H](CC(N)=O)C(=O)N[C@H]2C(=O)N[C@H]3C(=O)N[C@H](C(=O)N[C@@H](C(=O)O)c4cc(O)cc(O)c4-c4cc3ccc4O)[C@H](O)c3ccc(c(Cl)c3)Oc3cc2cc(c3O[C@H]2O[C@@H](CO)[C@H](O)[C@@H](O)[C@@H]2O[C@@H]2C[C@@](C)(N)[C@@H](O)[C@@H](C)O2)Oc2ccc(cc2Cl)[C@H]1O	–	–	–	–	–	–	–	> 20 µg/mL	–	3.3 µg/mL (≈ 2.28 µM)	1.4 µg/mL (≈ 0.966 µM)
COc1cccc2c1C(=O)c1c(O)c3c(c(O)c1C2=O)C[C@@](O)(C(=O)CO)C[C@@H]3O[C@H]1C[C@H](N)[C@H](O)[C@H](C)O1 [DOXORUBICIN]	–	–	0.5 µg/mL (≈ 0.92 µM)	–	–	–	–	–	–	–	–
COc1cccc(OC)c1C(=O)N[C@@H]1C(=O)N2[C@@H]1SC(C)(C)[C@@H]2C(=O)O [METHICILLIN]	> 50 µg/mL	3 µg/mL (≈ 7.89 µM)	–	26.9 µg/mL (≈ 70.7 µM)	–	3.2 µg/mL (≈ 8.41 µM)	–	–	0.5 µg/mL (≈ 1.31 µM)	–	–
